Screening results: PubChem, The Scripps Research Institute Molecular Screening Center
Hits are enriched below; roughly 3.1% of the tested compounds scored in any of these assays.
CHO parental Ca = ATP-evoked calcium signal inhibitors, parental CHO, primary screen, counter-screen for OX1R antagonist project, cell-based, fluorescence, Fluo-8 calcium dye; parental CHO-K1, ATP-induced calcium, Fluo-8 fluorescence; inhibition, % at 5.6 µM; 330,000 compounds, 0.63% hits;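 active means inhibition above that plate's mean sample inhibition plus 3 SD, cut at about 26% in these data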;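 further: 0% = ATP-challenged DMSO wells and 100% = DMSO wells without ATP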
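Test system: parental CHO cells; detection: calcium-sensitive Fluo-8 fluorescence; evaluation: percent inhibition of calcium signal; also added: ATP as calcium-mobilizing challenge; repeats: one well per compound; control set: ATP-challenged DMSO wells low, unchallenged DMSO wells high; compound: single nominal dose of 5.6 µM per compound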
OX1R antag-1 = OX1R (HCRTR1) antagonists, primary screen, fluorescence, CHO/OX1R cells, Fluo-8 calcium, orexin A. Fluo-8 calcium fluorescence. inhibition, % at 5 µM. 330,000 compounds, 0.43% hits;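 active means inhibition above its plate's threshold, mean inhibition of all tested compounds on the plate plus 3 SD, cut at about 37% in these data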;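 further: 0% = orexin A challenge wells and 100% = SB-334867-A antagonist wells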
Target sequence (O43613 whole entry, looked up): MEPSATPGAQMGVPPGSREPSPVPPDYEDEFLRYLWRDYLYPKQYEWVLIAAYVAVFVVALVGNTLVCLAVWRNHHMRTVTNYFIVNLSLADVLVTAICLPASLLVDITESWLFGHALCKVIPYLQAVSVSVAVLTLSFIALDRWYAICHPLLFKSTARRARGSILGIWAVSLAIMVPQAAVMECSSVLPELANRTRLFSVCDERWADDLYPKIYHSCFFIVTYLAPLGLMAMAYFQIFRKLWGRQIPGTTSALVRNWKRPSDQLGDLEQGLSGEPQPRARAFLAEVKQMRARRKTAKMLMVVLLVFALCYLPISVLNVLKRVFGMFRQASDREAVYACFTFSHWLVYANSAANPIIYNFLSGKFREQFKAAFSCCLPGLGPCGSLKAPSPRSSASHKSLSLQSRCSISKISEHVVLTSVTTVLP
GPR7 antag = GPR7 receptor antagonists, primary screen, cell-based, fluorescence, single concentration. Neuropeptides B/W receptor type 1 (Homo sapiens), P48145. GPR7-expressing cells, fluorescence antagonist assay. 290,000 compounds, 1.1% hits. inhibition, % at 4.4 µM; in the data active means inhibition above about 16%, passing the limit was not always enough;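 further: cells stimulated with the agonist NPW; 0% = agonist with vehicle and 100% = vehicle without agonist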
GalR3 antagonist = GalR3 antagonists in HEK293 cells, primary screen, cell-based, fluorescence readout | AID 651719, 2012 | inhibition, % at 3 µM | 360,000 compounds, 0.44% hits | Galanin receptor type 3 (Homo sapiens), O60755 | HEK293 GalR3-CNG cAMP membrane potential fluorescence; galR3 body fused to GalR1 C-terminus;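 active means inhibition above the screen-wide average plus 3 SD, cut at about 13% in these data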;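 further: forskolin and galanin both at EC90 stimulate the cells; cAMP rise reported by CNG channel membrane potential dye signal; 0% = forskolin plus galanin with DMSO and 100% = forskolin alone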
Target sequence (O60755 1-299 limits assumed): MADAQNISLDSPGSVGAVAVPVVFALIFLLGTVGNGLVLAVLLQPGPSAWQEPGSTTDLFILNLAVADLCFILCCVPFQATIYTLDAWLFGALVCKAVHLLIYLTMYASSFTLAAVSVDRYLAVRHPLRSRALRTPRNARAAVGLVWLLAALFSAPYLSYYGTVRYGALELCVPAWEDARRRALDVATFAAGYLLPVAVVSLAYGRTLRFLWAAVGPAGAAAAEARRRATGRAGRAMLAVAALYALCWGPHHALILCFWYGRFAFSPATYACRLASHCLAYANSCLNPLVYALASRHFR
OX1R antag-2 = antagonists of human orexin 1 receptor (OX1R). Orexin/Hypocretin receptor type 1 (Homo sapiens), O43613. AID 485270, 2010. 330,000 compounds, 1.8% hits. OX1R-expressing cells, FRET antagonist read-out. inhibition, % at 6.6 µM; in the data active means inhibition mostly above about 38%, no sharp cut-off; inactive means mostly below about 40%;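 further: 0% = agonist challenge alone and 100% = reference antagonist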
OX1R Ca confirm = OX1R (HCRTR1) antagonists, confirmation, fluorescence, CHO/OX1R cells, Fluo-8 calcium, orexin A; AID 492963, 2010; 1,100 compounds, 38% hits; inhibition, % at 5 µM; shares compounds with OX1R antag-1; orexin A calcium Fluo-8 fluorescence; in the data active means inhibition above about 29%;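 further: 0% = agonist challenge alone and 100% = reference antagonist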
CHO Ca counter = ATP-evoked calcium inhibition in parental CHO, counter-screen for OX1R antagonist project, cell-based, fluorescence, CHO-K1, triplicate | inhibition, % at 5.6 µM | 1,100 compounds, 9.3% hits | ATP-induced calcium, Fluo-8 fluorescence | shares compounds with OX1R antag-1;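 active means inhibition above a per-plate limit, the mean inhibition of that plate's test compounds plus 3 SD, cut at about 25% in these data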;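 further: 0% = ATP challenge with DMSO and 100% = DMSO without ATP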
The depositor's hits bear a star; / = not tested or not shown.

SMILES | CHO parental Ca | OX1R antag-1 | GPR7 antag | GalR3 antagonist | OX1R antag-2 | OX1R Ca confirm | CHO Ca counter
C=CCC[C@@H](Cc1ccc(F)cc1)C(=O)OC[C@@H]1CCCN1C(=O)[C@H](CC=C)CC(=O)N[C@H](CO)Cc1ccccc1 | -6 | 65* | / | -3 | 24 | 14 | -14
COc1cc(CNC(C)c2ccccc2)cc(Br)c1OCc1ccccc1 (stereo unspecified) | -3 | 46* | -8 | -1 | -2 | 22 | -3
COC(=O)[C@H](Cc1c[nH]c2ccccc12)NC(=O)CCCc1c[nH]c2ccccc12 | 23 | 47 | 12 | -12 | 40 | 64* | 15
CCN(CC)S(=O)(=O)c1cccc(C(=O)NC(C)C(c2cccs2)N2CCCC2)c1 (stereo unspecified) | -22 | -21 | -13 | -3 | 20 | / | /
CC(C)(C)c1cc2nc(N)nc(N)n2n1 | -12 | 50* | -12 | 0 | -5 | 6 | 5
O=S(=O)(/C=C/c1ccccc1)c1ccccc1 | 14 | -2 | -5 | -3 | 9 | / | /
CCOc1ccc(Br)cc1S(=O)(=O)N1CCCN(C)CC1 | -20 | -11 | -2 | -6 | 4 | / | /
CN(Cc1ccc2c(c1)CCCN2C)C(=O)[C@@H](Cc1ccccc1)NC(=O)[C@H]1O[C@@H](n2ccc(=O)[nH]c2=O)[C@H](O)[C@@H]1O | / | / | / | 3 | / | / | /
Fc1ccc(C2=CC(c3ccc(Br)o3)n3ncnc3N2)cc1 (stereo unspecified) | 36 | 47 | 2 | / | 20 | 5 | 9
CCCn1c2ccccc2c2nc3ccccc3nc21 | -29 | 28 | -10 | -5 | 72 | 12 | -14
O=C1N[C@@H](c2ccccc2)COC(=O)[C@@H](Cc2ccc(F)cc2)C/C=C\C[C@@H]1CC(=O)N(CCO)Cc1ccccc1 | 11 | 58 | / | -5 | 20 | 63* | 2
CCN(CC)C(=O)C1c2ccccc2Oc2ccccc21 | 13 | 24 | -1 | -8 | 31 | -7 | -6
O=C(NCCc1cn2ccsc2n1)C1CCCCC1 | -3 | 0 | -9 | / | 6 | / | /
O=C(NCCN1C(=O)S/C(=C\c2ccccc2)C1=O)c1cc(S(=O)(=O)N2CCOCC2)c(Cl)cc1Cl | 19 | 30 | -4 | -2 | 34 | 59* | 4
O=C(N/N=C/c1ccc2nccnc2c1)c1ccc(Br)cc1 | -23 | -13 | -4 | 2 | 21 | / | /
COC(=O)c1ccc(NC(=S)NNC(=O)c2ccccc2)cc1 | -10 | 28 | 5 | 1 | 7 | 4 | 7
Cc1cc(C)c(NC(=O)CN(C)CC(=O)Nc2cccc(S(=O)(=O)N(C)c3ccccc3)c2)c(C)c1 | 1 | 37* | / | -3 | 16 | 8 | -10
CCc1ccc(NC(=O)c2ccc(NC3=NC4CS(=O)(=O)CC4S3)cc2)cc1 (stereo unspecified) | -6 | -14 | -14 | -7 | -5 | / | /
COC(=O)c1c(C)oc2ccc(N(C(=O)c3ccncc3)S(=O)(=O)c3ccc(C)cc3)cc12 | 17 | 39* | 7 | / | 32 | 12 | 13
Cc1ccc(NC(=O)CCC(=O)c2ccc(Cl)s2)nc1 | -17 | 2 | / | -2 | 5 | / | /
CCCCn1c(N)c(N(CC(C)C)C(=O)CCNC(=O)c2ccccc2Cl)c(=O)[nH]c1=O | 4 | -7 | / | -3 | 16 | / | /
COc1ccc(NC(=O)c2cc(-c3ccccc3Cl)on2)cc1OC | -25 | 37 | -22 | -5 | 41 | 30* | -3
Cc1cccc(C2c3[nH]c4ccccc4c3CCN2C(=O)Cc2nc(-c3ccccc3)n[nH]2)n1 (stereo unspecified) | 10 | 41 | 8 | -8 | 10 | 18 | -20
COc1ccc(S(=O)(=O)N2CCCC(C(=O)NCC3CCCO3)C2)cc1C (stereo unspecified) | -15 | -6 | 9 | -1 | 37 | / | /
N#CCC(CNc1ncc(C(F)(F)F)cc1Cl)OC(=O)c1c(F)cccc1F (stereo unspecified) | -24 | 46 | -8 | -12 | 25 | 18 | -10
SMILES | CHO parental Ca | OX1R antag-1 | GPR7 antag | GalR3 antagonist | OX1R antag-2 | OX1R Ca confirm | CHO Ca counter
O=C(NNC(=O)c1cccc(S(=O)(=O)N2CCc3ccccc32)c1)c1ccccc1 | / | / | -22 | -4 | / | / | /
CCNc1nc2c(c(=O)[nH]c(=O)n2C)n1CCCc1ccccc1 | -4 | 26 | -11 | -8 | 5 | 3 | 3
O=C1Nc2ccc(S(=O)(=O)NCCCO)c3cccc1c23 | / | / | -19 | -1 | / | / | /
C[C@@H](CSc1ccc(Br)cc1)CN1CC[C@H](NC(=O)OCc2ccccc2)CCC1=O | 18 | 53* | / | -5 | 0 | -4 | 0
Cc1cc(N2CCC(C(=O)Nc3ccc(F)cc3)CC2)nc(-c2ccccc2)n1 | -8 | -13 | 0 | -6 | 22 | / | /
CC(Oc1ccc(Cl)cc1)C(=O)/C=C/N(C)C (stereo unspecified) | -5 | -15 | -6 | -5 | 1 | / | /
Cc1ccc(C(=O)CCC(=O)OCC(=O)N2CCN(S(=O)(=O)c3ccc(C)cc3C)CC2)cc1 | / | / | / | -5 | / | / | /
CCOc1cccc(-c2c(C(=O)N/N=C/c3c(F)cccc3Cl)nnn2-c2nonc2N)c1 | -2 | 34 | 3 | -1 | 17 | 35* | -1
O=S(=O)(c1ccc(F)cc1)N1CCN(C(=S)NC2CC2)CC1 | 13 | 7 | / | -3 | -6 | / | /
CCOC(=O)C1=CCN(S(=O)(=O)c2ccccc2Cl)C1c1ccc(Cl)c(Cl)c1 (stereo unspecified) | / | / | / | -4 | / | / | /
O=C(NNC(=O)C(Cl)Cl)c1cnn(-c2ccccc2)c1C(F)(F)F | -5 | -12 | 4 | -4 | 1 | / | /
Cc1ccccc1-n1nnnc1SCc1csc(-c2ccccc2)n1 | 6 | 31 | 12 | -6 | 53 | 19 | -14
O=C(N/N=C/c1ccco1)c1cc(-c2ccc3ccccc3c2)n[nH]1 | -1 | 44* | -6 | -8 | 42 | 5 | -3
Cc1ccc(NC(=O)COC(=O)c2oc3ccccc3c2C)cc1S(=O)(=O)N1CCOCC1 | / | / | / | 2 | / | / | /
O=C(CCCOc1ccccc1)Nc1ccc(Cl)c(S(=O)(=O)N2CCOCC2)c1 | 2 | 38 | / | -5 | 23 | 6 | 4
COc1ccc(NS(=O)(=O)c2ccc(NC(=S)NC(=O)C(C)C)cc2)cc1 | 18 | 31 | 20 | -4 | 31 | 32* | 13
CCOC(=O)N(NC(=O)C(O)(C(C)C)C(C)C)c1ccccc1 | -10 | -17 | -2 | -5 | 5 | / | /
C[C@H]1[C@@H](c2ccccc2)Oc2ccc(Cl)cc2S(=O)(=O)N1Cc1cccc(Cl)c1 | / | / | / | -8 | / | / | /
CCCN1CCCCC(NC(=O)c2ccccc2C)C1=O (stereo unspecified) | / | / | / | -3 | / | / | /
